Hits are enriched below; roughly 8.2% of the tested compounds scored in any of these assays.
D1 mod: D1 dopamine receptor (human) allosteric modulation; AID 641; 5.9% of 58,000 active; HEK293 D1, CRE-luciferase, dopamine EC30 potentiation; actives deviate in either direction; P21728; B-score at 10 µM;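 active = luminescence count or its row- and column-corrected plate score outside the 99.7% band of the plate's sample wells, on either side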
SF-1 act: activators of human nuclear receptor SF-1 | Q13285 | CHO-K1 Gal4-SF-1 LBD luciferase reporter; % increase over DMSO SF-1-specific signal | activation, % at 10 µM | 1.9% of 65,000 active | AID 522;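 active = activation above the mean activation of all tested compounds plus 3 SD, cut at about 50% in these data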
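Test system: CHO-K1 cells with Gal4–hSF-1 LBD chimera plus Gal4-driven luciferase; Input: 4,000 cells/well; Compound: 10 µM only; Times: 20 h compound treatment, 37 °C; Measured by: steady-glow luciferase luminescence, read after 15 min reagent incubation; Measure: percent activation versus DMSO; Control set: DMSO and mock-transfected background; Replicates: one test per compound.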
M1 antag: M1 muscarinic receptor (rat) antagonism. AID 628. B-score at 10 µM. CHO-M1 cells, Fluo-4 calcium, ACh EC80 antagonist mode; active compounds read low. 3.4% of 64,000 active;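 active = calcium fluorescence response, raw or row-and-column corrected B-score, differing from the plate sample mean either way at a set confidence level, mostly lower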
HePTP inhibitor: inhibitors of human HePTP phosphatase; recombinant HePTP phosphatase activity, OD absorbance; inhibition, % at 20 µM; 0.64% of 110,000 active; AID 521; in the data active = inhibition above about 50%
M1 agonist: activates the M1 muscarinic receptor. 3% of 64,000 active. B-score at 10 µM. CHO-M1 cells, Fluo-4 calcium fluorescence, agonist mode; active compounds read high;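 active = fluorescence rise, raw or as B-score row- and column-corrected plate score, outside the 99.7% band of its plate's samples, either direction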
RORa activator: RORA (human) activation | P35398 | CHO-K1 Gal4-RORA LBD luciferase reporter, luminescence; percent increase over mock-subtracted basal signal | activation, % at 10 µM | 1.5% of 65,000 active;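 active = activation above the mean of all tested compounds plus 3 SD, cut at about 49% in these data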
Target sequence (P35398 whole entry, looked up, the tested form may be a part): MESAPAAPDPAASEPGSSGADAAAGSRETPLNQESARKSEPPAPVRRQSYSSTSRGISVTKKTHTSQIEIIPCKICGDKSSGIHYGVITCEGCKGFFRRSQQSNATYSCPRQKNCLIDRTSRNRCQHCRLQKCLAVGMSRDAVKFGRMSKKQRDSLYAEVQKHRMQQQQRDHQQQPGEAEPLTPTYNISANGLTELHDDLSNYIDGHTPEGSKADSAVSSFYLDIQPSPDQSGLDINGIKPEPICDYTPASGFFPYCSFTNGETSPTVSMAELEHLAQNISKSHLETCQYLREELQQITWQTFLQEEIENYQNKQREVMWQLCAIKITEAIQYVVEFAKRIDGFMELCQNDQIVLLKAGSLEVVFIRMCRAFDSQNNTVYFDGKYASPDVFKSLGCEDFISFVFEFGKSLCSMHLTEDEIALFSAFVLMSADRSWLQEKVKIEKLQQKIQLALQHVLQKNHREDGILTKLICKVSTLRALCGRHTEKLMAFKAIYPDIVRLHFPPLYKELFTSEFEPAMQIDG
D1 mod confirm: D1 receptor (human) allosteric modulation, confirmed. shares compounds with D1 mod. HEK293 D1 CRE-luciferase, dopamine EC30 potentiation; active compounds read high. luminescence at 10 µM. 88% of 2,200 active. AID 642;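 active = luminescence in either of two replicates above the same-plate mean plus 3 SD of the low-dose dopamine control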
D1 no dopamine: D1 (human) signaling in absence of dopamine; shares compounds with D1 mod; HEK293 D1 CRE-luciferase, luminescence, no dopamine; active compounds read high; luminescence at 10 µM; 0.8% of 1,900 active; AID 646; in the data active = luminescence above about 3900
Isoprot counter: alters isoproterenol CRE-luciferase response in HEK293 cells. shares compounds with D1 mod. 63% of 2,200 active. calls only at 10 µM. AID 647. HEK293 D1 CRE-luciferase, isoproterenol EC30 counter-screen;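 active = luminescence in either replicate above plate mean of wells with a partly effective reference agonist dose plus 3 SD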;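 note: isoproterenol raises cAMP through native beta-adrenoceptor Gs so signal bypasses D1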
Of the large screens only hits and unclear results are named; the others gave an inactive call (follow-up assays come after a bar, where shown).

COc1cc2[nH]c3c(N4CCN(c5ccc(Cl)cc5)CC4)ncnc3c2cc1OC	none (no result: D1 mod)
CC1(C)CC(=O)C=C(Nc2ccc3c(c2)OCCO3)C1	none
COCc1[nH]nc2c1C(c1c(F)cccc1Cl)C(C#N)=C(N)O2 (stereo not drawn)	none
C1=Nc2c(NCc3ccccc3)ncnc2Oc2ccccc21	D1 mod 7.98 | D1 mod confirm 10088 | D1 no dopamine inactive | Isoprot counter active
COc1cccc(-n2c(SCC(=O)Nc3cc(C)on3)nc3c([nH]c4ccccc43)c2=O)c1	D1 mod 5.7 | D1 mod confirm 10104 | D1 no dopamine inactive | Isoprot counter active
COc1ccc(-c2csc(/C(C#N)=C\c3cc(OC)ccc3OC)n2)cc1	none (no result: D1 mod, SF-1 act, M1 antag, M1 agonist, RORa activator)
c1ccc2c(c1)oc1c(Nc3ccc4c(c3)OCO4)ncnc12	D1 mod 3.08, SF-1 act 92.4, RORa activator 83.3 | D1 mod confirm 6592 | Isoprot counter active
CCN1CCN(c2nc3c(c(=O)n(C)c(=O)n3C)n2CCSc2ncccn2)CC1	none
C=CCn1c(SCc2ccc(Cl)cc2)nc2c1c(=O)[nH]c(=O)n2C	D1 mod 2.92 | D1 mod confirm 8180 | D1 no dopamine inactive | Isoprot counter active
CCOc1nc(C)ccc1-c1noc(-c2ccncc2)n1	D1 mod 18.2 | D1 mod confirm 11268 | D1 no dopamine inactive | Isoprot counter active
CC1CN(S(=O)(=O)c2ccc(NC(=O)CCN3C(=O)c4ccccc4C3=O)cc2)CC(C)O1 (stereo not drawn)	none
CCOc1ccc(-c2nnn(CC(=O)c3ccc4c(c3)OCCO4)n2)cc1OCC	D1 mod 9.3 | D1 mod confirm 18056 | D1 no dopamine inactive | Isoprot counter active
CCn1nc(NC(=O)c2ccncc2)c2cc3cccc(C)c3nc21	none
COc1ccc(C2=NOC(C(=O)NC3CCCCC3)C2)cc1OC (stereo not drawn)	D1 mod 4.6 | D1 mod confirm 14608 | D1 no dopamine inactive | Isoprot counter inactive
CCCCn1c(SCn2nnc3ccccc3c2=O)nc2cc(C(=O)OC)ccc2c1=O	none

Assay outcomes from PubChem.
